Assay results from ChEMBL document CHEMBL1155720, “Antioxidant principles from Bauhinia tarapotensis” (J Nat Prod, 2001).

Key:
Type in all cases: functional
[1] = Antioxidant activity against beta-carotene and linoleic acid assessed asbleaching of beta-carotene at 120 mins by autooxidation assay
Procedure, shortened: (§1)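 β-carotene bleaching (Pratt method): linolenic acid 20 mg and Tween 20 200 mg plus β-carotene 2 mg in 10 mL CHCl3. CHCl3 removed, then 50 mL oxygen-saturated distilled water added. Samples oxidized at 50 °C for 3 h, A470 read at intervals. AA = 100[1 − (A0 − At)/(A00 − A0t)], comparing absorbance at start and at time t with and without compound.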

[2] = Antioxidant activity assessed as trolox equivalents of ABTS radical scavenging activity by TEAC assay
Procedure, shortened: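 ABTS•+ made from 7 mM ABTS in water with 2.45 mM potassium persulfate, kept 12 h in the dark at room temperature. Diluted in PBS pH 7.4 to A734 0.70 and equilibrated at 30 °C. Samples in methanol at 0.3–2 mM, 10 µL added to 1 mL ABTS•+. Percent inhibition of A734 measured against a methanol blank, in triplicate, and plotted against concentration. TEAC is the Trolox concentration giving the same inhibition as 1 mM compound.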

[3] = Antioxidant activity against beta-carotene and linoleic acid assessed asbleaching of beta-carotene at 60 mins by autooxidation assay; procedure, shortened: as §1
[4] = test system: Radical scavenging activity; experiment: Antioxidant activity assessed as DPPH free radical scavenging activity after 30 mins
Procedure, shortened: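 Pure compound in methanol, 30 µL added to 3 mL of 0.004% DPPH in MeOH. A517 read after 30 min and percent inhibition calculated. IC50 is the concentration scavenging 50% of DPPH radical.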

IC50 [4] [µM]	Compound	Activity [1]	Activity [2]	Activity [3]
–	O=C1C=C[C@H](O)C[C@@]1(O)CCO (relative stereo)	9.7	0.076	43
–	C[C@@H]1O[C@@H](OC[C@H]2O[C@@H](Oc3c(-c4ccc(O)c(O)c4)oc4cc(O)cc(O)c4c3=O)[C@H](O)[C@@H](O)[C@@H]2O)[C@H](O)[C@H](O)[C@H]1O	–	2.42	–
10.5	COc1cc([C@@H]2c3cc(O)c(OC)cc3C[C@H](CO)[C@H]2CO[C@@H]2O[C@H](CO)[C@@H](O)[C@H](O)[C@H]2O)ccc1O	-6.2	0.826	-10
1.3	C[C@@H]1O[C@@H](O[C@@H]2[C@@H](O)[C@H](OCCc3ccc(O)c(O)c3)O[C@H](COC(=O)/C=C/c3ccc(O)c(O)c3)[C@H]2O)[C@H](O)[C@H](O)[C@H]1O [ISOACTEOSIDE]	7.2	1.23	24.6
–	O=c1cc(-c2ccc(O[C@@H]3O[C@H](CO)[C@@H](O)[C@H](O)[C@H]3O)c(O)c2)oc2cc(O)cc(O)c12	10	0.445	16.2
–	O=C(O)/C=C/c1ccc(O)c(O)c1	–	1.26	–
–	O=C(O)c1c[nH]c2ccccc12	-6.5	0.092	-10.1
20.3	COc1cc([C@H]2OC[C@]3(O[C@@H]4O[C@H](CO)[C@@H](O)[C@H](O)[C@H]4O)[C@@H](c4ccc(O)c(OC)c4)OC[C@H]23)ccc1O	8.5	0.935	10.7
–	Cc1cc(C(C)(C)C)c(O)c(C(C)(C)C)c1	62.5	–	63.9
–	O=C(/C=C/c1ccc(O)c(O)c1)OCC(O)(CO)C(O)C(=O)O (stereo not drawn)	20.5	0.484	25.2
